Drawing on ChEMBL document CHEMBL1131592, “DNA-Directed alkylating agents. 7. Synthesis, DNA interaction, and antitumor activity of bis(hydroxymethyl)- and bis(carbamate)-substituted pyrrolizines and imidazoles” (J Med Chem, 1998), this text covers IC50 and k obs for 12 molecules.

Assay [1] concerns P388. Description: Compound was evaluated for reduction in P388 (type I DNA) cell numbers to 50% of control values after a 72 hour exposure. It counts as functional, cell-based. To be noted: Mus musculus, P388, 72 h. Summed up: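 P388 murine leukemia cells, log-phase cultures; drug present throughout 72 h growth period. IC50 = nominal drug concentration reducing cell density to 50% of control; eight control wells per plate. Averages of at least two (table footnote: three) independent determinations.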

For assay [2], the system named is Nucleic Acid. Description: Rate constants (1/s x 10e4) for loss of compound when incubated with calf thymus DNA in SHE buffer (pH 7.0) at 37 degree Centigrade, as determined by HPLC. The conditions noted are these: Bos taurus. It counts as nucleic-acid assay. Summed up: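 Aliquots extracted into 1-butanol with NaOAc; unreacted drug quantified by C-18 reverse-phase HPLC, 254 nm. kobs (hydrolysis plus alkylation) from ln(peak area) vs time fit.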

In the case of `CNC(=O)OCc1nc(SC)n(C)c1COC(=O)NC`, the IC50 (commonly the concentration that inhibits the measured activity by half) in assay [1] was above 20 µM. Further, the k obs in assay [2] amounted to 0.000134 s⁻¹. In assay [1], `OCc1ncn(CCCc2ccc(Nc3c4ccccc4nc4ccccc34)cc2)c1CO` showed an IC50 of 12 µM.

In the case of `O=C(Nc1ccc(CCCn2cnc(CO)c2CO)cc1)c1ccc(Nc2ccnc3ccccc23)cc1`, in assay [1], the IC50 was above 20 µM. Same read-out and setting: the figure for `CSc1nc(CO)c(CO)n1CCCc1ccc(Nc2c3ccccc3nc3ccccc23)cc1` is 1.3 µM; for `CSc1nc(CO)c(CO)n1CCCc1ccc(NC(=O)c2ccc(Nc3ccnc4ccccc34)cc2)cc1` it is above 20 µM. Same read-out and setting: the figure for `CNC(=O)OCc1ncn(CCCc2ccc(NC(=O)c3ccc(Nc4ccnc5ccccc45)cc3)cc2)c1COC(=O)NC` is above 20 µM.

On to `OCc1c(CO)c2n(c1CCCc1ccc(Nc3c4ccccc4nc4ccccc34)cc1)CCC2`, for which, in assay [1], the IC50 turned out to be 1.3 µM. In addition, in assay [2], the k obs worked out at 0.000187 s⁻¹.

In turn, `CNC(=O)OCc1nc(SC)n(CCCc2ccc(NC(=O)c3ccc(Nc4ccnc5ccccc45)cc3)cc2)c1COC(=O)NC` registered an IC50 in assay [1] of 11 µM. This molecule registered a k obs in assay [2] of 8.8e-05 s⁻¹. The corresponding values for `CNC(=O)OCc1nc(SC)n(CCCc2ccc(Nc3c4ccccc4nc4ccccc34)cc2)c1COC(=O)NC` are 0.8 µM and 0.000161 s⁻¹. The like results for `O=C(Nc1ccc(CCCc2c(CO)c(CO)c3n2CCC3)cc1)c1ccc(Nc2ccnc3ccccc23)cc1` were, in that order, 0.11 µM and 0.000186 s⁻¹.

Take `CNC(=O)OCc1ncn(CCCc2ccc(Nc3c4ccccc4nc4ccccc34)cc2)c1COC(=O)NC`: it took 16 µM to reach half-maximal inhibition in assay [1] (IC50). In the case of `O=C(Nc1ccc(CCc2c(CO)c(CO)c3n2CCC3)cc1)c1ccc(Nc2ccnc3ccccc23)cc1`, the IC50 in assay [1] stood at 0.03 µM. Further, the k obs in assay [2] turned out to be 0.000158 s⁻¹.
